For 111 molecules, inhibition results are on record in PubChem BioAssay AID463073 (The Scripps Research Institute Molecular Screening Center, 2010).

The campaign covered roughly 2,000 compounds. About 10 (0.5%) were called active. This excerpt belongs to a sample that is enriched for actives. Values without a mark were called inactive.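 How the source made its calls: active means inhibition above 30%; inactive means the rest.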 Residues, ends and D or L forms follow the SMILES beside them. *: point of attachment. Boc = CC(C)(C)OC(=O)*

Chain of Protein-arginine deiminase type-4 (Homo sapiens) (Q9UM07 whole entry, looked up): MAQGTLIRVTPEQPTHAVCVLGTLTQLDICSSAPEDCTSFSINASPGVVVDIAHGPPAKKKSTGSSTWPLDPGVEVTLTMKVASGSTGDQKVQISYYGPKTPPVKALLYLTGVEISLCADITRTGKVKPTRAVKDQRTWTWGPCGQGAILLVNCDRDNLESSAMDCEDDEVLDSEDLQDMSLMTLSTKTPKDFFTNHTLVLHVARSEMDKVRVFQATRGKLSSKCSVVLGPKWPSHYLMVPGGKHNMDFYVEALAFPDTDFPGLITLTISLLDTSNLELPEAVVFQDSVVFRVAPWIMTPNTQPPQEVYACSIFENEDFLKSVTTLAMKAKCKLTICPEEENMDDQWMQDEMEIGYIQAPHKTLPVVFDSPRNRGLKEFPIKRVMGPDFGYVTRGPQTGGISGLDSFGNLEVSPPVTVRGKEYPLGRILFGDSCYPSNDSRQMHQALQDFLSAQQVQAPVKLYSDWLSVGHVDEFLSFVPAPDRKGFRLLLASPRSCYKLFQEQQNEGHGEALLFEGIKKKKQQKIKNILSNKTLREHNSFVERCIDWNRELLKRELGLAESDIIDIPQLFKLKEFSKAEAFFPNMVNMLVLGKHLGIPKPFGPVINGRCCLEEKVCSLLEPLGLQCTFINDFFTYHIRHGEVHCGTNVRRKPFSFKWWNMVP

This experiment addresses Protein-arginine deiminase type-4 (Homo sapiens) (UniProt Q9UM07). The experiment can be described thus: human PAD4 inhibitors, primary screen, biochemical, fluorescence polarization (AID 463073).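 Further: 0% = PAD4 with DMSO and 100% = wells lacking PAD4.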 To be noted: recombinant PAD4, RFA probe fluorescence polarization; at 5 µM; stronger effect = higher value. Summed up:
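system = recombinant PAD4 | amount = PAD4 at 2 µM in dispensed buffer, before additions | incubation = 30 min 25 °C preincubation, 5 h 37 °C labeling | measured by = FP, ex 525 nm, em 598 nm | replication = single well per compound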
(In general: Fluorescence polarisation rises when a labelled molecule tumbles more slowly, as on binding a larger partner.)
In the case of `COC(=O)C1[C@H]2C(=O)N(Cc3cccs3)C[C@]23C=C[C@H]1O3` (stereo partly specified), the inhibition (commonly the relative decrease from the control value, in per cent) was 2.54%.
The value for `Cc1[nH]c2ccccc2c1C(=O)CN1CCCC1` was -1.81%; that for `CC(=O)NC(CC(C)C)C(=O)NC(Cc1ccccc1)C(N)=O` (stereo not drawn) (Ac-Leu-Phe-NH2; configuration not given here) was 1.27%; that for `COc1ccc2c(c1)C(=O)CC(c1ccccc1F)O2` (stereo unspecified) was -3.92%.
With `COc1ccc(OC)c(S(=O)(=O)N2CCCc3ccccc32)c1` the figure was 1.48%.
With `COC(=O)c1ccc2c(c1)C(=O)/C(=C/c1ccc(O)cc1)O2` the figure was 2.19%; with `COc1ccc(NC2=C(Cl)C(=O)N(c3ccccc3)C2=O)c(OC)c1`, 7.44%.
Regarding `CSCCC(NC(=O)OC(C)(C)C)C(=O)Oc1ccc2c(=O)c(-c3ccc4c(c3)OCCO4)coc2c1` (stereo unspecified), the inhibition was 14.1%.
The value for `CC1(C)Cc2nc3oc4c(NCc5ccccc5)ncnc4c3cc2CO1` was 1.79%; that for `CSc1ccc(CN2CCN(CCC(C)C)C(CCO)C2)cc1` (stereo unspecified) was -2.67%; that for `COC(=O)c1[nH]c(=O)c2ccccc2c1O` was 66.5% (active).
With `CC[n+]1c(C)sc2cc(C)ccc21` the figure was 0.78%; with `O=C1CC[C@@H](CN(Cc2ccccc2)Cc2cn[nH]c2-c2cc3ccccc3o2)N1`, -4.5%.
The value for `C=C(C)Cn1c(NCCOC)nc2c1c(=O)[nH]c(=O)n2C` was 1.67%.
For the molecule `CC(C)C[C@H](NC(=O)[C@@H]1Cc2ccccc2CN1C(=O)OC(C)(C)C)C(=O)NCC1CCC(C(=O)O)CC1` (stereo partly specified), the inhibition is 0.39%.
With `CCOC(=O)c1ccc2[nH]c(C)c(CCC(C)=O)c(=O)c2c1` the figure was -4.46%.
The value for `CC(=O)CCc1c(C)c2cccc(C)c2[nH]c1=O` was 2.48%; that for `Cn1cc(CN2CCC(C(=O)N3CCCCC3)CC2)c(-c2ccccc2F)n1` was 4.74%; that for `COc1ccc(C2NC(C(=O)O)Cc3c2[nH]c2ccccc32)cc1CN1CCN(c2ccc(F)cc2)CC1` (stereo unspecified) was 6.02%.
Consider `c1ccc(Nc2ccccn2)nc1`, for which the inhibition was -4.7%.
With `Cc1ccnc(NS(=O)(=O)c2ccc(N)cc2)n1` the figure was 1.25%; with `CCOC(=O)C(NC(C)=O)C(O)c1ccc([N+](=O)[O-])cc1` (stereo unspecified), 3%.
The value for `O=C(O)c1cnccn1` was 1.59%; that for `Cn1c(=O)[nH]c2nnc(-c3ccc(Cl)c(Cl)c3)nc2c1=O` was 4.18%; that for `O=C(c1ccccc1)N1CCN(C(=O)c2ccccc2)CC1` was -0.13%.
For the molecule `CCOC(=O)c1cccc(C(=O)OCC)n1`, the inhibition was -2.55%.
The value for `COc1ccc(N2CCN(C(=S)NCc3ccccc3)CC2)cc1` was -1.38%; that for `COc1ccc(C2C3C(C)=NN=C3CC(C)(O)C2C(C)=O)cc1` (stereo unspecified) was -7.27%; that for `CCOC(=O)C1=C(C)N[C@@]2(O)c3ccccc3C(=O)[C@@]12O` was 5.29%.
Regarding `CCOC(=O)C1C(=O)CC(C)(O)C(C(=O)OCC)C1/C=C/c1ccccc1` (stereo unspecified), the inhibition was 0.16%.
With `COc1ccc(OC(C)C(=O)Nc2ccccc2F)cc1` (stereo unspecified) the figure was -0.2%; with `CC12CCC(C(=O)NNc3ccccc3)(C(=O)C1=O)C2(C)C` (stereo unspecified), -2.07%; with `O=C1c2cccc3cccc(c23)C(=O)N1c1ccccn1`, -4.66%.
The value for `COc1ccc2[nH]cc(C(=O)CCl)c2c1` was 2.86%.
The value for `CC(=O)Oc1ccc(C2OC(=O)c3ccccc3N2C(C)=O)cc1` (stereo unspecified) was 4.61%; that for `CC1(C)CC(=O)C(C2(O)C(=O)Nc3ccccc32)CO1` (stereo unspecified) was 7.91%; that for `COc1ccc(-c2csc(-c3cccnc3)n2)cc1C` was -0.79%.
As to `CN(C)C(=O)C12CCC(C)(c3nc4ccccc4nc31)C2(C)C` (stereo unspecified), the inhibition is 3.6%.
The value for `COc1cc(CNCCc2ccccc2F)ccc1OCC(=O)N1CCCCC1` was -1.57%; that for `Clc1ccc2c(c1)[C@H]1OCC[C@H]1[C@@H](c1ccco1)N2` was 1.39%.
On to `CN1C(=O)C(O)(CC(=O)c2ccccc2O)c2cc(Br)ccc21` (stereo unspecified), for which the inhibition was -1.81%.
The value for `CCOc1cc2c3c(c1)C(C)=CC(C)(C)N3C(=O)C2=O` was -0.07%; that for `CC1(CC(=O)Nc2ccccc2)NC(=S)N(c2ccccc2)N1` (stereo unspecified) was 0.19%.
Take `C/C(=N\NC(=O)c1ccccc1[N+](=O)[O-])c1ccc(Br)s1`: the inhibition is -5.19%.
With `CN1CCCN=C1COC(=O)C(O)(c1ccccc1)C1CCCCC1` (stereo unspecified) the figure was -4.01%; with `N#CCC(N)=C(C#N)C#N`, 0.67%; with `NC[C@H]1O[C@H](O[C@H]2[C@H](O)[C@@H](O[C@H]3O[C@H](CO)[C@@H](O)[C@H](N)[C@H]3O)[C@H](N)C[C@@H]2N)[C@H](N)C[C@@H]1O`, 0.78%.
On to `COc1cc(OC)c2c(C)c(Cl)c(=O)oc2c1`, for which the inhibition is 5.74%.
With `CC1(C)CC(C(CC(=O)N2CCCC2)Cc2ccccc2)CCO1` (stereo unspecified) the figure was -1.3%; with `COc1ccc(C(C)=O)c2c1OCCO2`, 6.78%; with `CC(=O)OC1c2c(ccc3ccc(=O)oc23)OC(C)(C)C1OC(=O)CC(C)C` (stereo unspecified), 3.34%.
For `O=C(NCCc1nc2ccccc2[nH]1)c1cccc(Br)c1`, the inhibition is 2.09%.
With `CC(=O)OC[C@H]1O[C@@H](Sc2cccc3cccnc23)[C@H](OC(C)=O)[C@@H](OC(C)=O)[C@H]1OC(C)=O` the figure was 1.27%; with `CC(=O)C1=C(O)C(=O)OC1c1ccc(C)cc1` (stereo unspecified), 3.6%.
The value for `O=C(O)CCn1c(=S)n(CCC(=O)O)c2ccccc21` was 3.98%.
The value for `COc1ccc(CN2CCCC(C(=O)c3ccc(Cl)cc3)C2)cc1Cn1cccn1` (stereo unspecified) was -0.23%; that for `Cc1ccsc1/C=C/C1=NCCCN1C` was 1.68%.
For the molecule `Cc1ccccc1-c1nn(-c2ccc(F)cc2F)cc1CNCCN(C)C`, the inhibition is -4.06%.
Turning to `CCc1cc2c(C)cc(=O)oc2cc1OC(=O)C1CCCN1C(=O)OC(C)(C)C` (stereo unspecified), the inhibition is 1.27%.
The value for `CNS(=O)(=O)c1ccc(C)cc1` was -0.67%.
With `COc1ccc(N2C(=O)C3CCCN3C2=O)cc1` (stereo unspecified) the figure was 4.89%; with `CC1(C)C(=O)OC(C(=O)c2ccc(Cl)cc2)C(C)(C)C1=O` (stereo unspecified), -1.03%.
With `C[C@]12CC[C@@H]3c4ccc(O)cc4[C@@H](O)C[C@H]3[C@@H]1CC[C@@H]2O` the figure was 2.58%.
As for `Cc1ccccc1NC(=O)C1c2ccccc2Oc2ccccc21`, the inhibition was -0.73%.
With `COc1ccc(C(=O)/C=C/c2cc(C(=O)O)cc3c2OCOC3)c(O)c1` the figure was 3%; with `OCC(O)CN1CCN(c2ccccc2)CC1` (stereo unspecified), -2.45%.
Regarding `COc1ccc(C2(CCN=Cc3ccc(N(C)C)cc3)CCOC(C)(C)C2)cc1` (stereo unspecified), the inhibition is 4.88%.
With `Cn1c(=O)c2c(nc(SCCN3CCCCC3)n2C)n(C)c1=O` the figure was 4.29%.
For `COc1ccc2c(C=O)cn(C)c2c1`, the inhibition was -2.41%.
With `COc1cc(NC(=S)NN2CCN(C)CC2)cc(OC)c1OC` the figure was -5.47%; with `COc1ccc(CCNC(=O)CC(c2ccccc2)c2cccc(C)c2O)cc1OC` (stereo unspecified), 1.59%.
The value for `CC(C)NC(=O)c1ccc(C(C)C)cc1` was -2.74%; that for `CC(=O)[C@@]1(O)CC[C@H]2[C@@H]3CCC4=CC(=O)CC[C@]4(C)[C@H]3[C@@H](O)C[C@@]21C` was -0.33%; that for `COc1ccc2c(c1OC)C(=O)OC2C1c2c(cc3c(c2OC)OCO3)CCN1C` (stereo unspecified) was 7.1%.
With `COC(=O)C1=NN(C(=O)c2cccc(Br)c2)C(O)(c2ccc(Cl)cc2)C1` (stereo unspecified) the figure was -1.03%; with `CSCCC(NC(=O)/C(=C/c1ccc2c(c1)OCO2)NC(=O)c1cccc([N+](=O)[O-])c1)C(=O)O` (stereo unspecified), -0.41%; with `O=C(NCc1ccc2c(c1)OCO2)c1ccc2c(c1)OCCO2`, 2.19%.
Turning to `CC(C)CC(=O)NC(NC(=O)CC(C)C)c1cccc([N+](=O)[O-])c1`, the inhibition is -2.91%.
The value for `COC(=O)c1[nH]c2ccccc2c1NC(=O)CN1CCN(C/C=C/c2ccccc2)CC1` was 0.97%; that for `CC(NC(=O)OCc1ccccc1)C(=O)N1CC(O)CC1C(=O)O` (stereo unspecified) was 6.64%; that for `CC1(C)C(=O)OC(/C=C\c2ccccc2)C(C)(C)C1=O` (stereo unspecified) was -4.36%.
The value for `COc1cc(SC)ccc1C(=O)NC(C)C` was -4.36%.
With `CN(C)CCCNc1ncnc2c1cnn2-c1ccccc1` the figure was -1.45%; with `COc1ccc(NC(=O)CC2C(=O)N(C)C(=S)N2Cc2ccncc2)cc1` (stereo unspecified), -3.53%.
For `COC(=O)c1ccc(CC(=O)c2ccc(O)cc2O)o1`, the inhibition is 4.18%.
With `O=c1c(-c2ccccc2)c(O)c2cccc3c2n1CCC3` the figure was 5.09%; with `COc1ccc(C(=O)Nc2nc3ccccc3c(=O)[nH]2)cc1`, 0.21%.
Turning to `O=C(CSCc1ccccc1)NCCCN1CCOCC1`, the inhibition is -0.81%.
With `COCCOC(=O)C1=C(N)OC2=C(C(=O)CCC2)C1c1cccnc1` (stereo unspecified) the figure was 1.53%; with `CCCCCCCC(=O)OCC(=O)[C@@]1(O)CC[C@H]2[C@@H]3CCC4=CC(=O)CC[C@]4(C)[C@H]3[C@@H](O)C[C@@]21C`, 4.58%; with `CS(=O)(=O)Nc1cccc(C(=O)CC2(O)C(=O)Nc3ccc(Br)cc32)c1` (stereo unspecified), 0.36%.
With `Cc1ccc(C(=O)NCCNC(=O)c2ccccc2)cc1` the figure was -2.16%; with `CC(C)Cc1cc(C(=O)N2CCC(N3CCC(C(=O)N4CCCC4)CC3)CC2)n[nH]1`, 1.19%.
For `CC1(C)Cc2ccccc2C(C(Cc2ccccc2)C(N)=O)=N1` (stereo unspecified), the inhibition was 1.19%.
The value for `CC(=O)c1c(N)nc2n(c1=O)CCCCC2` was 2.24%; that for `CCOC(=O)C1NN=C(C(=O)c2ccccc2)C1c1ccc(Cl)cc1` (stereo unspecified) was 1.88%; that for `Cn1nc(-c2ccccn2)nc2c(=O)n(C)c(=O)nc1-2` was 98.2% (active).
The value for `O=C1OC(Nc2ccc3c(c2)OCO3)c2ccccc21` (stereo unspecified) was 3.54%.
The value for `COc1ccc2oc(=O)c(-c3nc(C)cs3)cc2c1` was 3.51%.
Turning to `COC(=O)[C@@H](N)CS`, the inhibition is 2.39%.
The value for `C=CCNC(=S)N1CCc2c([nH]c3ccccc23)C1C` (stereo unspecified) was -0.07%; that for `CC(C)CC(NC(=O)c1cccc(Cl)c1)C(=O)O` (stereo unspecified) was -0.07%; that for `CC(=O)[C@@]1(O)CC[C@H]2[C@@H]3C[C@H](C)C4=CC(=O)C=C[C@]4(C)[C@@]3(F)[C@@H](O)C[C@@]21C` was -5.68%.
`CC(C)OC(=O)C1C(=O)CC(C)(O)C(C(=O)OC(C)C)C1c1cccc(O)c1` (stereo unspecified): the inhibition is 2.73%.
The value for `CCOC(=O)C(NC(=O)CCC(=O)Nc1ccc(S(N)(=O)=O)cc1)C(O)c1ccccc1` (stereo unspecified) was -0.41%.
The value for `C[N+](C)(C)CCCC(=O)c1ccc2c(c1)OCO2` was 3.91%; that for `COc1ccc(-c2noc(-c3ccccc3-c3ccccc3)n2)cc1` was -3.61%.
With `COc1ccc(CC(=O)NCC2(c3ccc(OC)c(OC)c3)CCOCC2)cc1` the figure was 2.08%; with `CC(C)CC(NC(=O)C1CCCN1C(=O)OC(C)(C)C)C(=O)NCC(N)=O` (stereo not drawn) (Boc-Pro-Leu-Gly-NH2; configuration not given here), 0.39%.
`CC(C)CC(=O)Nc1ccc2oc(-c3ccncc3)nc2c1`: the inhibition is 1.75%.
The value for `CC(OC(=O)c1cc(=O)[nH]c2ccccc12)C(=O)c1ccccc1` (stereo unspecified) was -0.79%.
